{
  "source": "ChEMBL document CHEMBL2062435",
  "about": "“Synthesis and in vitro antibacterial activity of gemifloxacin derivatives containing a substituted benzyloxime moiety” (2012)",
  "assay_type_in_all_cases": "functional",
  "key": {"Pseudomonas aeruginosa [1]": {"tested_on": "Pseudomonas aeruginosa", "test": "Antimicrobial activity against extended spectrum beta-lactamases-producing Pseudomonas aeruginosa 10-15 after 18-24 hrs by two-fold serial dilution method", "method_in_brief": "(§1)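 Agar-medium twofold serial dilution against Gram-positive and Gram-negative strains; MIC taken as the lowest compound concentration giving complete inhibition of bacterial growth after incubation at 35 °C for 18-24 h.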"}, "Pseudomonas aeruginosa [2]": {"tested_on": "Pseudomonas aeruginosa", "test": "Antimicrobial activity against extended spectrum beta-lactamases-producing Pseudomonas aeruginosa 10-18 after 18-24 hrs by two-fold serial dilution method", "method_in_brief": "as §1"}, "Pseudomonas aeruginosa [3]": {"tested_on": "Pseudomonas aeruginosa", "test": "Antimicrobial activity against Pseudomonas aeruginosa 10-12 after 18-24 hrs by two-fold serial dilution method", "method_in_brief": "as §1"}, "[4]": {"tested_on": "Staphylococcus epidermidis", "test": "Ratio of levofloxacin MIC to compound MIC for extended spectrum beta-lactamases-producing methicillin-sensitive Staphylococcus epidermidis 10-15 after 18-24 hrs by two-fold serial dilution method", "method_in_brief": "(§2)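 MICs were determined by the standard twofold serial dilution method on agar media against the test strains, with levofloxacin run as a reference. MIC is the lowest concentration giving complete inhibition of bacterial growth after 18–24 h incubation at 35 °C. The ratio is levofloxacin MIC divided by test-compound MIC.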"}, "Enterococcus faecalis [5]": {"tested_on": "Enterococcus faecalis", "test": "Ratio of gemifloxacin MIC to compound MIC for Enterococcus faecalis 10-6 after 18-24 hrs by two-fold serial dilution method"}, "Escherichia coli [6]": {"tested_on": "Escherichia coli", "test": "Antimicrobial activity against Escherichia coli 10-1 after 18-24 hrs by two-fold serial dilution method", "method_in_brief": "as §1"}, "[7]": {"tested_on": "Staphylococcus epidermidis", "test": "Ratio of levofloxacin MIC to compound MIC for extended spectrum beta-lactamases-producing methicillin-sensitive Staphylococcus epidermidis 10-13 after 18-24 hrs by two-fold serial dilution method", "method_in_brief": "as §2"}, "Enterococcus faecalis [8]": {"tested_on": "Enterococcus faecalis", "test": "Ratio of levofloxacin MIC to compound MIC for Enterococcus faecalis 10-5 after 18-24 hrs by two-fold serial dilution method"}, "Enterococcus faecalis [9]": {"tested_on": "Enterococcus faecalis", "test": "Ratio of levofloxacin MIC to compound MIC for Enterococcus faecalis 10-6 after 18-24 hrs by two-fold serial dilution method"}, "Enterococcus faecium [10]": {"tested_on": "Enterococcus faecium", "test": "Ratio of levofloxacin MIC to compound MIC for Enterococcus faecium 10-5 after 18-24 hrs by two-fold serial dilution method"}, "Pseudomonas aeruginosa [11]": {"tested_on": "Pseudomonas aeruginosa", "test": "Antimicrobial activity against extended spectrum beta-lactamases-producing Pseudomonas aeruginosa 10-5 after 18-24 hrs by two-fold serial dilution method", "method_in_brief": "as §1"}, "Staphylococcus aureus [12]": {"tested_on": "Staphylococcus aureus", "test": "Antimicrobial activity against extended spectrum beta-lactamases-producing methicillin-resistant Staphylococcus aureus 10-15 after 18-24 hrs by two-fold serial dilution method", "method_in_brief": "(§3)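 Agar twofold serial dilution MIC against clinical isolates. MIC was taken as the lowest concentration giving complete inhibition of bacterial growth after incubation at 35 °C for 18-24 h.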"}, "Staphylococcus aureus [13]": {"tested_on": "Staphylococcus aureus", "test": "Ratio of gemifloxacin MIC to compound MIC for extended spectrum beta-lactamases-producing methicillin-sensitive Staphylococcus aureus 10-13 after 18-24 hrs by two-fold serial dilution method"}, "Escherichia coli [14]": {"tested_on": "Escherichia coli", "test": "Antimicrobial activity against extended spectrum beta-lactamases-producing Escherichia coli 10-3 after 18-24 hrs by two-fold serial dilution method", "method_in_brief": "as §1"}, "[15]": {"tested_on": "Staphylococcus epidermidis", "test": "Antimicrobial activity against extended spectrum beta-lactamases-producing methicillin-resistant Staphylococcus epidermidis 10-13 after 18-24 hrs by two-fold serial dilution method", "method_in_brief": "as §3"}, "Enterococcus faecium [16]": {"tested_on": "Enterococcus faecium", "test": "Antimicrobial activity against Enterococcus faecium 10-9 after 18-24 hrs by two-fold serial dilution method", "method_in_brief": "as §1"}, "Enterococcus faecium [17]": {"tested_on": "Enterococcus faecium", "test": "Ratio of gemifloxacin MIC to compound MIC for Enterococcus faecium 10-9 after 18-24 hrs by two-fold serial dilution method"}, "Escherichia coli [18]": {"tested_on": "Escherichia coli", "test": "Antimicrobial activity against Escherichia coli 10-3 after 18-24 hrs by two-fold serial dilution method", "method_in_brief": "as §1"}, "Enterococcus faecalis [19]": {"tested_on": "Enterococcus faecalis", "test": "Antimicrobial activity against Enterococcus faecalis 10-5 after 18-24 hrs by two-fold serial dilution method", "method_in_brief": "as §1"}, "Enterococcus faecium [20]": {"tested_on": "Enterococcus faecium", "test": "Antimicrobial activity against Enterococcus faecium 10-5 after 18-24 hrs by two-fold serial dilution method", "method_in_brief": "as §1"}, "Enterococcus faecalis [21]": {"tested_on": "Enterococcus faecalis", "test": "Ratio of gemifloxacin MIC to compound MIC for Enterococcus faecalis 10-5 after 18-24 hrs by two-fold serial dilution method"}, "Enterococcus faecalis [22]": {"tested_on": "Enterococcus faecalis", "test": "Antimicrobial activity against Enterococcus faecalis 10-6 after 18-24 hrs by two-fold serial dilution method", "method_in_brief": "as §1"}, "[23]": {"tested_on": "Staphylococcus epidermidis", "test": "Ratio of gemifloxacin MIC to compound MIC for extended spectrum beta-lactamases-producing methicillin-sensitive Staphylococcus epidermidis 10-11 after 18-24 hrs by two-fold serial dilution method"}},
  "data": [
    {"smiles": "COc1ccc(OC)c(CO/N=C2\\CN(c3nc4c(cc3F)c(=O)c(C(=O)O)cn4C3CC3)CC2CN)c1.CS(=O)(=O)O", "note": "(racemic)", "values": [
      {"measurement": "MIC", "setting": "Pseudomonas aeruginosa [1]", "value": "> 128", "unit": "µg/mL"},
      {"measurement": "MIC", "setting": "Pseudomonas aeruginosa [2]", "value": "> 128", "unit": "µg/mL"},
      {"measurement": "MIC", "setting": "Pseudomonas aeruginosa [3]", "value": "> 128", "unit": "µg/mL"},
      {"measurement": "Ratio", "setting": "[4]", "value": 8},
      {"measurement": "Ratio", "setting": "Enterococcus faecalis [5]", "value": 2},
      {"measurement": "MIC", "setting": "Escherichia coli [6]", "value": "> 128", "unit": "µg/mL"},
      {"measurement": "Ratio", "setting": "[7]", "value": 8},
      {"measurement": "Ratio", "setting": "Enterococcus faecalis [8]", "value": 8},
      {"measurement": "Ratio", "setting": "Enterococcus faecalis [9]", "value": 8},
      {"measurement": "Ratio", "setting": "Enterococcus faecium [10]", "value": 8},
      {"measurement": "MIC", "setting": "Pseudomonas aeruginosa [11]", "value": "> 128", "unit": "µg/mL"},
      {"measurement": "MIC", "setting": "Staphylococcus aureus [12]", "value": 0.125, "unit": "µg/mL"},
      {"measurement": "Ratio", "setting": "Staphylococcus aureus [13]", "value": 2},
      {"measurement": "MIC", "setting": "Escherichia coli [14]", "value": "> 128", "unit": "µg/mL"},
      {"measurement": "MIC", "setting": "[15]", "value": 0.25, "unit": "µg/mL"},
      {"measurement": "MIC", "setting": "Enterococcus faecium [16]", "value": 4, "unit": "µg/mL"},
      {"measurement": "Ratio", "setting": "Enterococcus faecium [17]", "value": 2},
      {"measurement": "MIC", "setting": "Escherichia coli [18]", "value": "> 128", "unit": "µg/mL"},
      {"measurement": "MIC", "setting": "Enterococcus faecalis [19]", "value": 0.25, "unit": "µg/mL"},
      {"measurement": "MIC", "setting": "Enterococcus faecium [20]", "value": 4, "unit": "µg/mL"},
      {"measurement": "Ratio", "setting": "Enterococcus faecalis [21]", "value": 2},
      {"measurement": "MIC", "setting": "Enterococcus faecalis [22]", "value": 4, "unit": "µg/mL"},
      {"measurement": "Ratio", "setting": "[23]", "value": 2}
    ]}
  ]
}
